Activity data for 22 molecules are collected here from ChEMBL document CHEMBL3244011, “(Aryloxy)[p-(aryloxy)phenyl]- and (aryloxy)[p-(arylthio)phenyl]acetic acids and esters as hypolipidemic agents” (1979).

Format in all cases: functional
Design in all cases: scale not given: the % may be the effect or the level left

Assay [1] concerns Rattus norvegicus. Put plainly: Hypolipidemic activity in COBBS-CD rat assessed as reduction in serum sterol level at 0.03% administered with chow diet after 5 days relative to control. In short, it runs like this:
(§1)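 Male COBBS-CD rats, four per treated group and eight per control group. The compound was mixed into ground rat chow at 0.1, 0.03 or 0.01% w/w (about 100, 30 and 10 mg/kg). Control chow received only the mixing solvent (methanol-chloroform 1:3 v/v). Food and water were ad libitum for 5 days, then rats were decapitated and blood collected. Serum sterols were measured by an automated method and expressed relative to controls; ± values are SD.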

In assay [2] the test system is Rattus norvegicus. Kind of assay: Hypolipidemic activity in COBBS-CD rat assessed as reduction in serum sterol level at 0.1% administered with chow diet after 5 days relative to control. In short, it runs like this:
as §1

In assay [3] the test system is Rattus norvegicus. Kind of assay: Hypolipidemic activity in COBBS-CD rat assessed as reduction in serum triglyceride level at 0.01% administered with chow diet after 5 days relative to control. The gist of the method: (§2)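 The compound was given in ground chow at 0.1, 0.03 or 0.01% w/w (about 100, 30 and 10 mg/kg) to male COBBS-CD rats (n=4; solvent-chow controls n=8) for 5 days ad libitum. Rats were killed by decapitation and blood collected. Serum triglycerides were assayed by an automated method and compared with controls; ± values are SD.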

The subject of assay [4] is Rattus norvegicus. Kind of assay: Hypolipidemic activity in COBBS-CD rat assessed as reduction in serum triglyceride level at 0.1% administered with chow diet after 5 days relative to control. In short, it runs like this: as §2
In assay [5] the test system is Rattus norvegicus. Kind of assay: Hypolipidemic activity in COBBS-CD rat assessed as reduction in serum triglyceride level at 0.03% administered with chow diet after 5 days relative to control. The gist of the method: as §2
Assay [6] deals with Rattus norvegicus. Put plainly: Hypolipidemic activity in COBBS-CD rat assessed as reduction in serum sterol level at 0.01% administered with chow diet after 5 days relative to control. In short, it runs like this:
as §1

In the case of `COC(=O)C(Oc1ccc(Cl)c2ccccc12)c1ccc(Oc2ccc(Cl)cc2)cc1` (stereo not given), the Activity is recorded as -3% in the assay on Rattus norvegicus [1]; 11% in the assay with Rattus norvegicus [2]; -15% with Rattus norvegicus [3]; 32% with Rattus norvegicus [4]; -8% in the assay on Rattus norvegicus [5]; -18% in the assay with Rattus norvegicus [6].
On to `COC(=O)C(Oc1ccc(Cl)cc1)c1ccc(Oc2ccc(Cl)cc2)cc1` (stereo not given), for which the Activity in the assay with Rattus norvegicus [1] is reported as 23%; with Rattus norvegicus [2], 33%; in the assay with Rattus norvegicus [3] it was 39%; in the assay with Rattus norvegicus [4], 56%; with Rattus norvegicus [5], 48%; in the assay on Rattus norvegicus [6] it was 16%.
In the case of `COC(=O)C(Oc1ccccc1)c1ccc(Oc2ccc(Cl)cc2)cc1` (stereo not given), the Activity with Rattus norvegicus [1] was determined as 18%; in the assay on Rattus norvegicus [2], 31%; with Rattus norvegicus [3], 77%; with Rattus norvegicus [4], 68%; in the assay with Rattus norvegicus [5] it was 67%; with Rattus norvegicus [6], 18%.
In the case of `COC(=O)C(Oc1cccc(C(C)(C)C)c1)c1ccc(Oc2ccc(Cl)cc2)cc1` (stereo not given), the Activity with Rattus norvegicus [1] was 20%; with Rattus norvegicus [2], 41%; with Rattus norvegicus [3], 41%; in the assay with Rattus norvegicus [4], 63%; with Rattus norvegicus [5], 49%; in the assay with Rattus norvegicus [6], 23%.
For the molecule `COC(=O)C(Oc1ccc(OCc2ccccc2)cc1)c1ccc(Oc2ccc(Cl)cc2)cc1` (stereo not given), the Activity was determined as 26% in the assay with Rattus norvegicus [1]; 30% in the assay with Rattus norvegicus [2]; 29% with Rattus norvegicus [3]; 57% in the assay with Rattus norvegicus [4]; 37% in the assay with Rattus norvegicus [5]; 13% in the assay with Rattus norvegicus [6].
Regarding `O=C(O)C(Oc1ccc(Oc2ccccc2)cc1)c1ccc(Oc2ccc(Cl)cc2)cc1` (stereo not given), the Activity with Rattus norvegicus [1] is listed as 21%; with Rattus norvegicus [2] it was 33%; in the assay with Rattus norvegicus [3], 53%; in the assay with Rattus norvegicus [4] it was 54%; in the assay with Rattus norvegicus [5] it was 38%; with Rattus norvegicus [6], 13%.
Turning to `COC(=O)C(Oc1ccc(C(C)(C)C)cc1Cl)c1ccc(Oc2ccc(Cl)cc2)cc1` (stereo not given), the Activity in the assay with Rattus norvegicus [1] amounted to 29%; in the assay with Rattus norvegicus [2], 28%; in the assay with Rattus norvegicus [3] it was 25%; in the assay with Rattus norvegicus [4] it was 64%; with Rattus norvegicus [5], 50%; with Rattus norvegicus [6] it was 17%.
For the molecule `COC(=O)C(Oc1cccc2ccccc12)c1ccc(Oc2ccc(Cl)cc2)cc1` (stereo not given), the Activity in the assay on Rattus norvegicus [1] was 3%; in the assay on Rattus norvegicus [2], 4%; in the assay with Rattus norvegicus [4] it was 39%; with Rattus norvegicus [5], 36%.
Take `COC(=O)C(Oc1ccc2c(c1)CCC2)c1ccc(Oc2ccc(Cl)cc2)cc1` (stereo not given): the Activity is listed as 30% in the assay with Rattus norvegicus [1]; 25% in the assay with Rattus norvegicus [2]; 37% with Rattus norvegicus [3]; 52% with Rattus norvegicus [4]; 51% in the assay on Rattus norvegicus [5]; 26% with Rattus norvegicus [6].
For the molecule `COC(=O)C(Oc1ccc2ccccc2c1)c1ccc(Oc2ccc(Cl)cc2)cc1` (stereo not given), the Activity is recorded as 15% in the assay with Rattus norvegicus [1]; 32% with Rattus norvegicus [2]; 32% in the assay on Rattus norvegicus [3]; 55% with Rattus norvegicus [4]; 44% in the assay on Rattus norvegicus [5]; 10% in the assay with Rattus norvegicus [6].
Take `COC(=O)C(Oc1ccc(Cl)c2c1CCCC2)c1ccc(Oc2ccc(Cl)cc2)cc1` (stereo not given): the Activity in the assay on Rattus norvegicus [1] is 30%; in the assay on Rattus norvegicus [2], 25%; with Rattus norvegicus [3] it was 24%; in the assay on Rattus norvegicus [4], 54%; with Rattus norvegicus [5], 28%; in the assay with Rattus norvegicus [6], -1%.
For the molecule `COC(=O)C(Oc1ccc(C2(C)CCCCC2)cc1)c1ccc(Oc2ccc(Cl)cc2)cc1` (stereo not given), the Activity with Rattus norvegicus [1] is listed as 13%; in the assay on Rattus norvegicus [2], 18%; in the assay on Rattus norvegicus [3], 64%; with Rattus norvegicus [4], 65%; in the assay with Rattus norvegicus [5], 70%; in the assay with Rattus norvegicus [6], 26%.
Take `COC(=O)C(Oc1ccc(C23CC4CC(CC(C4)C2)C3)cc1)c1ccc(Oc2ccc(Cl)cc2)cc1` (stereo not given): the Activity in the assay with Rattus norvegicus [1] turned out to be 16%; with Rattus norvegicus [2], 3%; in the assay with Rattus norvegicus [3], 11%; in the assay with Rattus norvegicus [4], 17%; with Rattus norvegicus [5], 29%; in the assay with Rattus norvegicus [6], 14%.
Take `COC(=O)C(Oc1ccc(F)cc1)c1ccc(Oc2ccc(C#N)cc2)cc1` (stereo not given): the Activity with Rattus norvegicus [1] is reported as 19%; with Rattus norvegicus [2] it was 33%; in the assay on Rattus norvegicus [3], 38%; in the assay on Rattus norvegicus [4], 60%; in the assay with Rattus norvegicus [5] it was 31%; in the assay with Rattus norvegicus [6] it was 13%.
In the case of `COC(=O)C(Oc1ccc(C(C)(C)C)cc1)c1ccc(Oc2ccc(NC(C)=O)cc2)cc1` (stereo not given), the Activity in the assay on Rattus norvegicus [1] is recorded as 18%; in the assay with Rattus norvegicus [2], 16%; in the assay with Rattus norvegicus [3] it was 44%; in the assay with Rattus norvegicus [4] it was 55%; in the assay with Rattus norvegicus [5] it was 50%; with Rattus norvegicus [6], 5%.
As for `O=C(O)C(Oc1ccccc1)c1ccc(Oc2ccccc2)cc1` (stereo not given), the Activity in the assay with Rattus norvegicus [1] was found to be 15%; in the assay on Rattus norvegicus [2], 22%; with Rattus norvegicus [3], 3%; in the assay with Rattus norvegicus [4] it was 51%; in the assay on Rattus norvegicus [5], 37%; with Rattus norvegicus [6], 21%.
Take `COC(=O)C(Oc1ccc(C(C)(C)C)cc1)c1ccc(Oc2ccc(Cl)c3ccccc23)cc1` (stereo not given): the Activity in the assay on Rattus norvegicus [1] was determined as 24%; in the assay with Rattus norvegicus [2] it was 23%; in the assay with Rattus norvegicus [3] it was 29%; with Rattus norvegicus [4], 56%; in the assay on Rattus norvegicus [5], 39%; in the assay on Rattus norvegicus [6], 16%.
Regarding `COC(=O)C(Oc1ccc(C2CCCCC2)cc1)c1ccc(Oc2ccc(C(C)(C)C)cc2)cc1` (stereo not given), the Activity is 16% with Rattus norvegicus [1]; 33% in the assay on Rattus norvegicus [2]; 29% with Rattus norvegicus [3]; 52% in the assay on Rattus norvegicus [4]; 49% in the assay on Rattus norvegicus [5]; -5% with Rattus norvegicus [6].
Take `COC(=O)C(Oc1ccc(Cl)cc1)c1ccc(Sc2ccc(Cl)cc2)cc1` (stereo not given): the Activity in the assay with Rattus norvegicus [1] was found to be 25%; with Rattus norvegicus [2] it was 25%; in the assay with Rattus norvegicus [3], 66%; in the assay on Rattus norvegicus [4], 64%; in the assay on Rattus norvegicus [5], 62%; in the assay on Rattus norvegicus [6], 17%.
Take `COC(=O)C(Oc1ccc(C(C)(C)C)cc1)c1ccc(Sc2ccc(Cl)cc2)cc1` (stereo not given): the Activity in the assay on Rattus norvegicus [1] was 27%; in the assay on Rattus norvegicus [2], 12%; in the assay on Rattus norvegicus [3], 45%; in the assay with Rattus norvegicus [4], 59%; in the assay on Rattus norvegicus [5], 56%; in the assay on Rattus norvegicus [6], 10%.
Turning to `COC(=O)C(Oc1ccc(Cl)cc1)(C(=O)OC)c1ccc(Oc2ccc(Cl)cc2)cc1`, the Activity in the assay on Rattus norvegicus [1] was 25%; in the assay on Rattus norvegicus [2] it was 32%; with Rattus norvegicus [3], -2%; in the assay with Rattus norvegicus [4], 63%; in the assay with Rattus norvegicus [5] it was 48%; in the assay on Rattus norvegicus [6] it was 9%.
Regarding `COC(=O)C(Oc1ccc(Cl)cc1)c1ccc([S+]([O-])c2ccc(Cl)cc2)cc1` (stereo not given), the Activity in the assay on Rattus norvegicus [1] was determined as 11%; in the assay on Rattus norvegicus [2], 31%; in the assay on Rattus norvegicus [3], 12%; in the assay on Rattus norvegicus [4], 55%; in the assay on Rattus norvegicus [5] it was 35%; in the assay with Rattus norvegicus [6], 15%.
